# CHRM1 PAM: potentiates human M1 receptor response to acetylcholine; P11229; CHO-K1 hM1, Fluo-8 calcium fluorescence, ACh EC20; 0% = ACh EC20, 100% = maximal ACh; activation, % at 3 µM; 360,000 compounds, 0.088% hits; in the data active means activation above about 19%, passing the limit was not always enough
# Target sequence (P11229 whole entry, looked up): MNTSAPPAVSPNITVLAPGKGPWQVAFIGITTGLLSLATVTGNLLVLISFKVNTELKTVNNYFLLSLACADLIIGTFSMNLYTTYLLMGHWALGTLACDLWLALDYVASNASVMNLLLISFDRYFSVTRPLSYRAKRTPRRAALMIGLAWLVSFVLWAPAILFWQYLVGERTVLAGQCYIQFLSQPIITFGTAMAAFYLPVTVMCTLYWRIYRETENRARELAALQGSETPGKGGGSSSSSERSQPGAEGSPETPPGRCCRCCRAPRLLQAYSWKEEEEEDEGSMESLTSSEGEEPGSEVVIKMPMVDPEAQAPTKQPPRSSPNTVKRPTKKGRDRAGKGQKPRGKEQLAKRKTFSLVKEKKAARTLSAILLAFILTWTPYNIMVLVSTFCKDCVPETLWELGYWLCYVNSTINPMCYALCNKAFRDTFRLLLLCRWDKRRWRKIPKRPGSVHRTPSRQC
# CHRM1 agonist: agonists of human M1 muscarinic receptor; 360,000 compounds, 0.33% hits; activation, % at 3 µM; AID 588814; P11229; CHO-K1 hM1, Fluo-8 calcium fluorescence, agonist mode; 0% DMSO, 100% acetylcholine EC100;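 active means activation above the run's mean compound activation plus 3 SD, cut at about 16% in these data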;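 further: peak over basal fluorescence ratio within a 140 s kinetic read after compound addition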
# TAAR1 antag: human TAAR1 antagonism. CHO RD-HGA16 TAAR1, Fluo-8 calcium fluorescence, antagonist. 360,000 compounds, 1.5% hits. Q96RJ0. AID 624466. inhibition, % at 3 µM;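 active means inhibition above a per-plate cutoff, the mean inhibition of test compounds on that plate plus 3 SD, cut at about 49% in these data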;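 further: 0% = DMSO plus EC80 beta-PEA response and 100% = DMSO alone without agonist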
#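 Assay system: CHO-derived RD-HGA16 cells stably expressing human TAAR1 plus Gα16. Timing: 140 s kinetic read after compound, 140 s after agonist. Technique: kinetic Fluo-8 calcium fluorescence measurement. Measure: % inhibition of agonist calcium response.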
# M1 antag: human CHRM1 antagonism. P11229. CHO-K1 hM1, Fluo-8 calcium fluorescence, ACh EC80 antagonist. 360,000 compounds, 1.3% hits. inhibition, % at 3 µM;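 active means percent inhibition above its own plate's cutoff, namely the mean of that plate's compound wells plus 3 SD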;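 further: peak over basal fluorescence ratio during 140 s after agonist addition; 0% = ACh EC80 plus DMSO and 100% = DMSO alone without agonist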
# HTR2A ag: mouse HTR2A agonism via beta-arrestin recruitment; P35363; CHO-K1 mHTR2A beta-arrestin complementation, luminescence; percent of 30 µM serotonin response; activation, % at 7.6 µM; 360,000 compounds, 0.66% hits; AID 624169;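 active means activation above a run cutoff, the mean activation of all tested compounds plus 3 SD, cut at about 14% in these data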;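 further: 0% = plate median of compound wells and 100% = 30 µM serotonin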
# TAAR1 ag: human TAAR1 agonism. AID 624467. Q96RJ0. activation, % at 3 µM. CHO RD-HGA16 TAAR1, Fluo-8 calcium fluorescence; vehicle wells 0%, saturating PEA agonist 100%. 360,000 compounds, 0.99% hits;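 active means activation above the mean activation of all test compounds in the run plus 3 SD, cut at about 38% in these data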
#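 System: CHO RD-HGA16 cells carrying human TAAR1 plus Gα16; Incubation: 17-24 h seeding, 75 min 37 °C dye, 30 min RT; Measured by: Fluo-8 fluorescence, 5 s baseline then 140 s kinetic read; Control set: DMSO and PEA EC100; Replication: single well for each compound.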
# * hit, by the source's call; . = no result shown. The list is not random: actives were taken first. Their share in the collection is about 3.9%.
SMILES,CHRM1 PAM,CHRM1 agonist,TAAR1 antag,M1 antag,HTR2A ag,TAAR1 ag
CCc1nc2ccc(C(=O)Nc3cccc(OCC(=O)N(C)C)c3)cn2c1N(C)C(=O)c1ccncc1,9,-2,-9,-19,4,0
COc1ccccc1Nc1ccc(NC(=O)c2cccc([N+](=O)[O-])c2C)cc1,-8,-5,51*,3,-18,-1
COc1ccc(Br)cc1/C=C/C(=O)c1ccc(NC(C)=O)cc1,-5,-2,56*,9,3,13
O=C(CSc1ncnc2[nH]ncc12)Nc1nc(-c2ccc(F)c(F)c2)cs1,-3,4,62*,22,4,24
COc1c(C)cc(C(=O)C2CCCN(Cc3cccc4nccnc34)C2)cc1C (stereo not drawn),-29,-12,3,42*,-6,1
CCSc1nnc(NC(=O)c2ccccc2C)s1,-12,-6,3,53*,-1,3
C/C(=N\NC(=O)c1cc(O)ccc1O)c1cccc(NC(=O)c2ccc(Cl)cc2)c1,1,-1,51*,-4,-12,5
O=C(NCCCn1ccnc1)c1ccco1,11,-6,3,-9,-1,9
O=c1c2ccccc2sn1-c1cc(S(=O)(=O)N2CCOCC2)ccc1N1CCOCC1,-3,12,36,-22,6,87*
CC1CCCCN1C(=O)COC(=O)c1cc(-c2cccs2)nn1-c1ccccc1 (stereo not drawn),-26,-7,2,45*,-2,13
CC(C)CC(C(=O)NCC1CCCO1)N(C(=O)Cn1nnc(-c2ccc(F)cc2)n1)c1cccc(C(F)(F)F)c1 (stereo not drawn),8,-5,-12,-7,12,6
CC(OC(=O)COc1ccc(C#N)cc1)C(=O)Nc1ccc(Cl)cn1 (stereo not drawn),11,-4,-3,-21,-2,0
COc1ccccc1/C=C/C(=O)NCC(=O)N/N=C/c1ccccc1,2,-7,-27,2,2,38*
c1ccc(CN2CCCC3(CCCN(Cc4nc(COc5ccccc5)no4)C3)C2)cc1 (stereo not drawn),-28,-10,-7,60*,-1,-2
N#CC1=C(N)OC2=C(C(=O)CC(c3ccccc3)C2)C1c1ccc2c(c1)OCO2 (stereo not drawn),-26,-13,1,62*,-3,3
CCOC(=O)c1c(NC(=O)CSc2n[nH]c(-c3ccco3)n2)sc(C)c1C,2,-3,-40,4,1,4
CCOc1ccccc1N1CCN(C(=O)c2cccc(-c3ccc(O)cc3)c2)CC1,9,6,51*,-22,-4,14
CCn1ccc(C(=O)Nc2ccc(Cl)cn2)n1,-19,0,-4,33*,1,2
OC[C@@H]1CN(Cc2ccc3c(c2)OCO3)C[C@H](n2cnc3c(N4CCN(c5ccccc5)CC4)ncnc32)O1,-6,3,55*,0,6,12
Cc1ccccc1OCCC(=O)OCC(=O)c1c(N)n(CC(C)C)c(=O)n(C)c1=O,-15,1,29,38*,10,9
OCCC1CN(Cc2cccc(-n3cccn3)c2)CCN1Cc1ccccc1 (stereo not drawn),4,-2,-18,-8,-6,1
Cc1cccc(CN2CCCC(C(=O)c3ccc4c5c(cccc35)CC4)C2)n1 (stereo not drawn),-22,-4,-27,95*,-10,-1
CS(=O)(=O)NCc1nnc(SCc2ccc(C(F)(F)F)cc2)o1,2,-3,-14,-4,-1,4
C[C@@H]1CCCCCCCCC(=O)OCCN[C@H](C)CCCCCCCCC(=O)OCCN[C@H](C)CCCCCCCCC(=O)OCCN1,-38,-14,.,47*,1,.
COc1ccc(-c2cc(C(=O)N3CCCC(C(F)(F)F)C3)c3ccccc3n2)cc1OC (stereo not drawn),0,-4,50*,10,2,14
SMILES,CHRM1 PAM,CHRM1 agonist,TAAR1 antag,M1 antag,HTR2A ag,TAAR1 ag
Cc1ccc(C2(CCN)CCOC(C(C)C)C2)cc1 (stereo not drawn),4,-8,-3,-2,-5,7
Cc1cc(C)n(S(=O)(=O)c2ccc(C(C)(C)C)cc2)n1,-21,-9,10,55*,1,2
COc1ccc(CCNC2=NCCS2)cc1OC,6,-3,-20,-3,5,0
CC1=Nc2ccccc2/C1=C/c1sc(=N)n(-c2nccs2)c1O,-12,8,.,34*,-7,.
Cc1ccsc1C(=O)NCCc1ccc(S(N)(=O)=O)cc1,12,-3,3,-5,4,0
COc1ccc(CN2CCN(C(=O)CCC(=O)Nc3nnc(C4CCCCC4)s3)CC2)cc1F,-17,-2,20,34*,1,9
O=C(COC(=O)COc1ccc(Br)cc1)NC1CCS(=O)(=O)C1 (stereo not drawn),9,-3,-6,-16,8,1
Cc1cc(C)n2nc(S(=O)(=O)NC(C)(C)C)nc2n1,3,-3,1,0,3,5
O=C(NCCN1CCOCC1)c1ccc(Cl)c(S(=O)(=O)N2CCCCC2)c1,-8,-2,-17,49*,1,1
CC(C)N1C(=O)c2ccccc2NC(=O)C1C(=O)NCc1cccc(C(F)(F)F)c1 (stereo not drawn),.,.,-10,.,0,2
CCN(Cc1cc(OC)c(OC)c(OC)c1)S(=O)(=O)c1ccccc1Br,.,.,27,.,.,5
Cc1cc(N/N=C/c2cccc(Cl)c2)nc(NCc2ccccc2)n1,-7,-7,-7,-3,-6,24
COc1cccc(-c2cccc(-c3nc(C(=O)NCCCN4CCOCC4)cc4c3[C@H](CCO)N(S(=O)C(C)(C)C)C4)c2)c1 (stereo partly drawn),-5,-1,52*,-7,1,21
CC(NC(=O)C1CCN(S(=O)(=O)c2cccs2)CC1)c1cccc(Cl)c1 (stereo not drawn),6,-4,14,-5,5,3
CCCc1nc2ccccc2[nH]1,8,-4,17,-1,0,11
Cc1cc(N2CCCCCC2)nc(-c2ccccc2O)n1,-9,-5,-32,11,1,-4
FC(F)(F)c1ccccc1Cc1c(-c2ccco2)nc2c3ccccc3ccn12,.,.,-23,.,.,5
CC1CCN(CCCOc2ccc(Br)cc2Cl)CC1,-11,-5,2,14,-11,39*
COC(=O)c1[nH]c2ccc(C)cc2c1NC(=O)CCN1CCN(Cc2ccc3c(c2)OCO3)CC1,-33,-15,9,61*,-1,1
c1ccc(C2Nc3ccccc3Oc3ccccc32)cc1 (stereo not drawn),5,-1,14,-19,-2,39*
